According to ChEMBL document CHEMBL2413053, “3'-Oxo-, amino-, thio- and sulfone-acetic acid modified thymidines: effect of increased acidity on ribonuclease A inhibition” (Bioorg Med Chem, 2013):
Activity calls are given as the source filed them. The rule behind the calls is not given here.

Legend:
[1] = target: T1, Ribonuclease pancreatic (Bos taurus, UniProt P61823); experiment: Reversible competitive inhibition of bovine pancreatic RNase A using 2',3'-cCMP as substrate by Lineweaver-Burk plot analysis
T1 sequence (P61823 whole entry): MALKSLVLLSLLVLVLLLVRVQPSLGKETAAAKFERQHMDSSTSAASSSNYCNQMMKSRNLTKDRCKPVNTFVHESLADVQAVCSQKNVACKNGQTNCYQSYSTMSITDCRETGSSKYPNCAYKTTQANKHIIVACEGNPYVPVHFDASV
Method in brief: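 Spectrophotometric RNase A assay in 0.1 M Mes–NaOH, pH 6.0, with 0.1 M NaCl, using 2',3'-cCMP as substrate at varied concentrations. Two fixed inhibitor concentrations were run plus a no-inhibitor set. Ki was derived from initial velocities by Lineweaver–Burk analysis.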

[2] = target: T2, Ribonuclease pancreatic (Bos taurus) (UniProt P61823); experiment: Inhibition of bovine pancreatic RNase A assessed as degradation of tRNA at 0.35 mM incubated for 2 hrs prior to tRNA addition measured after 30 mins by precipitation assay
T2 sequence (whole entry): T1 sequence (P61823 whole entry)
Method in brief: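 RNase A (1.31 μM) preincubated with compound (0.35 mM) 2 h at 37 °C; aliquot then mixed with tRNA (5 mg/mL) in Tris–HCl pH 7.5 with 5 mM EDTA and 0.5 mg/mL HSA, 30 min at 25 °C. Quenched with ice-cold 1.14 M perchloric acid/6 mM uranyl acetate, 30 min on ice, centrifuged; diluted supernatant A260 compared with control.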

[3] = target: T2, Ribonuclease pancreatic (Bos taurus); experiment: Inhibition of bovine pancreatic RNase A assessed as degradation of tRNA at 0.07 to 0.20 mM incubated for 3 hrs prior to tRNA addition measured after 30 mins by agarose gel electrophoresis
Method in brief: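 RNase A (1.51 μM stock) preincubated 3 h with compound at 0.07, 0.14 and 0.20 mM in 100 μL. Aliquot then mixed 1:1 with tRNA (5.0 mg/mL, freshly dissolved in RNase-free water) and held 30 min. Sample buffer with glycerol and bromophenol blue was added. Run on 1.1% agarose gel in 0.04 M TAE, pH 8.0. Residual tRNA seen by ethidium bromide staining under UV.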

[4] = target: T2, Ribonuclease pancreatic (Bos taurus); experiment: Inhibition of bovine pancreatic RNase A assessed as degradation of tRNA at 0.06 to 0.24 mM incubated for 3 hrs prior to tRNA addition measured after 30 mins by agarose gel electrophoresis
Method in brief: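 RNase A (1.26 μM stock) preincubated 3 h with compound at 0.06, 0.12, 0.18 and 0.24 mM in 100 μL. Aliquot then mixed with tRNA (5.0 mg/mL, freshly dissolved in RNase-free water) for 30 min. Run on 1.1% agarose gel in 0.04 M TAE, pH 8.0. Residual tRNA visualized by ethidium bromide staining under UV.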

[5] = target: T2, Ribonuclease pancreatic (Bos taurus); conditions: 0.05 to 0.20 mM
[6] = target: T2, Ribonuclease pancreatic (Bos taurus); conditions: 0.05 to 0.24 mM

Row | SMILES | Ki [1] [µM] | inhibition [2] [%] | inhibition [3] | inhibition [4] | inhibition [5] | inhibition [6]
1 | COC(=O)CS(=O)(=O)C[C@H]1O[C@@H](n2cc(C)c(=O)[nH]c2=O)C[C@@H]1O | 202 | 14 | Active | – | – | –
2 | Cc1cn([C@H]2C[C@H](SCC(=O)O)[C@@H](CSCC(=O)O)O2)c(=O)[nH]c1=O | 93 | 18 | – | Active | – | –
3 | COC(=O)CSC[C@H]1O[C@@H](n2cc(C)c(=O)[nH]c2=O)C[C@H]1SCC(=O)OC | – | 5 | Active | – | – | –
4 | COC(=O)CS(=O)(=O)C[C@H]1O[C@@H](n2cc(C)c(=O)[nH]c2=O)C[C@@H]1S(=O)(=O)CC(=O)OC | 267 | 15 | Active | – | – | –
5 | Cc1cn([C@H]2C[C@@H](SCC(=O)O)[C@@H](CSCC(=O)O)O2)c(=O)[nH]c1=O | 108 | 16 | – | – | – | –
6 | Cc1cn([C@H]2C[C@H](S(=O)(=O)CC(=O)O)[C@@H](CS(=O)(=O)CC(=O)O)O2)c(=O)[nH]c1=O | 25 | 35 | – | – | Active | –
7 | COC(=O)CS(=O)(=O)[C@H]1C[C@H](n2cc(C)c(=O)[nH]c2=O)O[C@@H]1CO | 140 | 18 | Active | – | – | –

Continued, values first:

Row | Ki [1] [µM] | inhibition [2] [%] | inhibition [3] | inhibition [4] | inhibition [5] | inhibition [6] | SMILES
8 | 504 | 7 | Active | – | – | – | CCOC(=O)CN[C@H]1C[C@H](n2cc(C)c(=O)[nH]c2=O)O[C@@H]1CO
9 | 757 | 3 | Active | – | – | – | COC(=O)CS[C@H]1C[C@H](n2cc(C)c(=O)[nH]c2=O)O[C@@H]1CO
10 | 95 | 22 | – | Active | – | – | Cc1cn([C@H]2C[C@H](O)[C@@H](CS(=O)(=O)CC(=O)O)O2)c(=O)[nH]c1=O
11 | 39 | 33 | – | – | – | Active | Cc1cn([C@H]2C[C@@H](S(=O)(=O)CC(=O)O)[C@@H](CS(=O)(=O)CC(=O)O)O2)c(=O)[nH]c1=O
12 | 186 | 19 | Active | – | – | – | Cc1cn([C@H]2C[C@H](NCC(=O)O)[C@@H](CO)O2)c(=O)[nH]c1=O
13 | 88 | 25 | – | Active | – | – | Cc1cn([C@H]2C[C@H](S(=O)(=O)CC(=O)O)[C@@H](CO)O2)c(=O)[nH]c1=O
14 | 267 | 13 | Active | – | – | – | Cc1cn([C@H]2C[C@H](OCC(=O)O)[C@@H](CO)O2)c(=O)[nH]c1=O
15 | 169 | 17 | Active | – | – | – | Cc1cn([C@H]2C[C@H](SCC(=O)O)[C@@H](CO)O2)c(=O)[nH]c1=O
16 | 242 | 12 | Active | – | – | – | COC(=O)CS(=O)(=O)C[C@H]1O[C@@H](n2cc(C)c(=O)[nH]c2=O)C[C@H]1S(=O)(=O)CC(=O)OC
